22 molecules from ChEMBL document CHEMBL4049418, “6-OH-Phenanthroquinolizidine Alkaloid and Its Derivatives Exert Potent Anticancer Activity by Delaying S Phase Progression” (J Med Chem, 2017) can be followed below.

The subject of one data set is Bel-7402. The data set can be described thus: Antiproliferative activity against human Bel7402 cells assessed as reduction in viability after 72 hrs by SRB assay. The class given is functional, cell-based. Conditions: Bel-7402, 72 h. The method in brief:
(§1)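 Cells seeded and dosed in triplicate for 72 h. Suspension lines (HL-60, K-562, K562/ADR, HL-60/MX2) were read by MTT: 5 mg/mL MTT stock added, 4 h at 37 °C, formazan dissolved in 10% SDS/5% isobutanol/10 mM HCl, A570. Adherent lines were read by SRB: fixed with cold 10% TCA, stained with 0.4% SRB in 1% acetic acid, A540. IC50 from four-parameter logistic fit; mean of ≥3 independent experiments.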
For orientation: The SRB assay estimates cell density from bound dye.

Another data set relates to A549. The data set can be described thus: Antiproliferative activity against human A549 cells assessed as reduction in viability after 72 hrs by SRB assay. In kind it is functional, cell-based. Conditions: A549, 72 h. The method in brief: as §1
Data set [1] can be described thus: Antiproliferative activity against human KB/VCR cells after 72 hrs by SRB assay. The class given is functional, cell-based. The method in brief:
as §1

The next data set concerns KB. The data set can be described thus: Antiproliferative activity against human KB cells after 72 hrs by SRB assay. In kind it is functional, cell-based. The method in brief: as §1
Data set [2] is described as follows: Resistance factor, ratio of IC50 for human KB/VCR cells to IC50 for human KB cells. In kind it is functional. In a few lines: (§2)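 72 h treatment in triplicate; suspended lines (HL-60, K-562, K562/ADR, HL-60/MX2) read by MTT (4 h, SDS/isobutanol/HCl solubilization, 570 nm); adherent KB and KB/VCR (MEM, 10% FBS) by SRB after TCA fixation (540 nm); IC₅₀ by four-parameter logistic fit, mean of ≥3 independent experiments.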

Data set [3] can be described thus: Selectivity ratio of IC50 for human MRC5 cells to IC50 for human A549 cells. The method in brief: (§3)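 SRB assay: A549 (F-12, 10% FBS) and MRC-5/MRC-9 (EMEM, 10% FBS) treated in triplicate 72 h, fixed with ice-cold 10% TCA, stained with 0.4% SRB in 1% acetic acid, absorbance 540 nm; IC₅₀ by four-parameter logistic fit, mean of ≥3 independent experiments.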
Data set [4] is described as follows: Cytotoxicity against Sprague-Dawley rat primary neuronal cells assessed as reduction in cell viability at 300 nM after 24 hrs by MTT assay. In kind it is cell-based. As to conditions: read-out: INH. On the technique in general: Formazan colour is commonly taken as a measure of viable cells.
Data set [5] is described as follows: Antiproliferative activity against human MRC9 cells assessed as reduction in viability after 72 hrs by SRB assay. In kind it is cell-based. Conditions: MRC9, 72 h. In a few lines: as §1
Data set [6] in a line: Selectivity ratio of IC50 for human MRC9 cells to IC50 for human A549 cells. In a few lines:
as §3

The subject of another data set is L02. The data set can be described thus: Antiproliferative activity against human LO2 cells assessed as reduction in viability after 72 hrs by SRB assay. In kind it is cell-based. As to conditions: L02, 72 h. In a few lines:
as §1

For a further data set, the system named is MRC5. The data set can be described thus: Antiproliferative activity against human MRC5 cells assessed as reduction in viability after 72 hrs by SRB assay. The class given is cell-based. As to conditions: MRC5, 72 h. In a few lines: as §1
Data set [7] is described as follows: Cytotoxicity against Sprague-Dawley rat primary neuronal cells assessed as reduction in cell viability after 24 hrs by MTT assay. In kind it is cell-based.
Another data set concerns K562. The data set can be described thus: Antiproliferative activity against human K562 cells after 72 hrs by MTT assay. The class given is functional, cell-based. As to conditions: K562, 72 h. The method in brief: as §1
Data set [8] is described as follows: Resistance factor, ratio of IC50 for human K562/ADR cells to IC50 for human K562 cells. In kind it is functional. In a few lines:
as §2

The subject of the next data set is K562/Adr. The data set can be described thus: Antiproliferative activity against human K562/ADR cells after 72 hrs by MTT assay. The class given is functional, cell-based. The method in brief:
as §1

The test system of the next data set is HL-60. The data set can be described thus: Antiproliferative activity against human HL60 cells after 72 hrs by MTT assay. As to conditions: HL-60, 72 h. In kind it is functional, cell-based. The method in brief:
as §1

Data set [9] can be described thus: Resistance factor, ratio of IC50 for human HL60/MX2 cells to IC50 for human HL60 cells. In kind it is functional. The method in brief:
as §2

For the next data set, the system named is HL60/MX2. The data set can be described thus: Antiproliferative activity against human HL60/MX2 cells after 72 hrs by MTT assay. In kind it is functional, cell-based. As to conditions: HL60/MX2, 72 h. The method in brief: as §1

Structures are written as SMILES.

Usually IC50 stands for the concentration that inhibits the measured activity by half. For `COc1cc2c3c(c4ccc(OC(=O)C5CCCCC5)cc4c2cc1OC)CN1CCCCC1C3` (centres undefined), the IC50 in the data set with Bel-7402 amounted to 115 nM; in the data set with A549 it was 191 nM.
With `COc1cc2c3c(c4ccc(O)cc4c2cc1OC)CN1CCCCC1C3O` (racemic), the IC50 with Bel-7402 came out at 8 nM; in the data set on A549, 12 nM.
Taken in the same sequence, the figures for `COc1cc2c3c(c4ccc(OC(=O)C(C)(C)C)cc4c2cc1OC)CN1CCCCC1C3` (centres undefined) were 136 nM and 103 nM.
In the case of `CC[C@]1(O)C[C@H]2CN(CCc3c([nH]c4ccccc34)[C@@](C(=O)OC)(c3cc4c(cc3OC)N(C=O)[C@H]3[C@@](O)(C(=O)OC)[C@H](OC(C)=O)[C@]5(CC)C=CCN6CC[C@]43[C@@H]65)C2)C1` [VINCRISTINE], the figures for the IC50 (in data set [1]; in the data set on KB) were 239 nM and 0.2 nM, respectively. In addition, the “Ratio IC50” value in [2] was found to be 1193.5.
With `COc1cc2c3c(c4ccc(OCC#N)cc4c2cc1OC)CN1CCCCC1C3` (racemic), the IC50 in the data set on Bel-7402 was 2.2 to 6 nM; with A549, 1 to 3 nM.
On the same counts, the results for `COc1cc2c3c(c4ccc(O)cc4c2cc1OC)CN1CCCC[C@H]1C3` are 320 nM and 182 nM.
Regarding `C#CCOc1ccc2c3c(c4cc(OC)c(OC)cc4c2c1)CC1CCCCN1C3` (centres undefined), the half-maximal inhibitory concentration (IC50) with Bel-7402 is 33 nM; in the data set on A549, 30 nM.
Taken in the same sequence, the figures for `COc1cc2c3c(c4ccc(OC(=O)c5cccnc5)cc4c2cc1OC)CN1CCCCC1C3` (centres undefined) were 238 nM and 277 nM.
Taken in the same sequence, the figures for `COc1cc2c3c(c4ccc(OC(=O)c5cccs5)cc4c2cc1OC)CN1CCCCC1C3` (centres undefined) were 79 nM and 115 nM.
As to `COc1cc2c3c(c4ccc(OCCOC(=O)[C@H](C)N)cc4c2cc1OC)CN1CCCCC1C3` (some centres undefined), the IC50 with Bel-7402 was 47 nM; in the data set with A549, 49 nM.
On the same counts, the results for `COc1cc2c3c(c4ccc(OC(=O)c5ccco5)cc4c2cc1OC)CN1CCCCC1C3` (centres undefined) are 59 nM and 52 nM.
Consider `COc1cc2c3c(c4ccc(OCC#N)cc4c2cc1OC)CN1CCCC[C@@H]1C3`, for which the IC50 in the data set on Bel-7402 turned out to be 2.4 nM; in data set [5], 2.7 nM; with A549 it was 0.8 nM; in the data set with L02, 3.9 nM; in the data set with MRC5, 3.2 nM. In addition, the “Ratio IC50” value in [3] and in data set [6] was 3 - 4 in each case. In addition, the cytotoxicity at 24 h, 0.3 µM in data set [4] came to 50%. In [7], the “inhibition (INH)” value is listed as “Dose-dependent effect”.
`COc1cc2c3c(c4ccc(OCc5ccccc5)cc4c2cc1OC)CN1CCCCC1C3O` (racemic): the IC50 in the data set on Bel-7402 worked out at 917 nM; with A549, 1530 nM.
On the same counts, the results for `CCOC(=O)COc1ccc2c3c(c4cc(OC)c(OC)cc4c2c1)CC1CCCCN1C3` (centres undefined) are 411 nM and 458 nM.
Taken in the same sequence, the figures for `COc1cc2c3c(c4ccc(OC(=O)C5CC5)cc4c2cc1OC)CN1CCCCC1C3` (centres undefined) were 29 nM and 30 nM.
Taken in the same sequence, the figures for `COc1cc2c3c(c4ccc(OC(=O)c5cccc6nnsc56)cc4c2cc1OC)CN1CCCCC1C3` (centres undefined) were 20 nM and 29 nM.
As for `COc1cc2c3c(c4ccc(OC(C)=O)cc4c2cc1OC)CN1CCCCC1C3` (centres undefined), the values for the IC50 in the data set with Bel-7402 and with A549 were 23 nM and 22 nM, respectively.
For the molecule `COc1cccc2c1C(=O)c1c(O)c3c(c(O)c1C2=O)C[C@@](O)(C(=O)CO)C[C@@H]3O[C@H]1C[C@H](N)[C@H](O)[C@H](C)O1.Cl` [DOXORUBICIN HYDROCHLORIDE], the IC50 in the data set on K562 is 77.7 nM; in the data set on K562/Adr, 3310 nM. The “Ratio IC50” value in data set [8] stood at 42.6.
Regarding `Cl.Cl.O=C1c2c(O)ccc(O)c2C(=O)c2c(NCCNCCO)ccc(NCCNCCO)c21` [MITOXANTRONE HYDROCHLORIDE], the concentration for half-maximal inhibition (IC50) in the data set on HL-60 is 7.2 nM; in the data set on HL60/MX2, 351 nM. Moreover, the “Ratio IC50” value in data set [9] was found to be 48.7.
As to `COc1cc2c3c(c4ccc(OCC#N)cc4c2cc1OC)CN1CCCC[C@H]1C3`, the half-inhibitory concentration (IC50) with Bel-7402 was determined as 25.8 nM; with A549, 12.9 nM.
Taken in the same sequence, the figures for `COc1cc2c3c(c4ccc(O)cc4c2cc1OC)CN1CCCCC1C3` (racemic) were 3.4 to 3.5 nM and 1.2 to 2.9 nM.
Turning to `COc1cc2c3c(c4ccc(OCC(N)=O)cc4c2cc1OC)CN1CCCCC1C3` (centres undefined), the half-inhibitory concentration (IC50) in the data set with Bel-7402 worked out at 14 nM; with A549 it was 16 nM.
